Reference: ChEMBL document CHEMBL5230177, “Inactivation of myostatin by photooxygenation using functionalized d-peptides” (RSC Med Chem, 2023)
Activity calls are given as the source filed them. The calls are words filed in the database; no cut-off is given here.

How the values were obtained:
[1] = molecular target: Growth/differentiation factor 8 (Homo sapiens) (UniProt O14793); test: Photo-oxygenation of human recombinant Myostatin expressed in Escherichia coli cells assessed as oxygen adduct formation in myostatin peak fragment 79-90 at 3 uM measured after photoirradiation for 30 mins using LED by MALDI-TOF-MS analysis
Summary of the method: (§1)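 Myostatin stock (8 μM in 1 mM HCl) diluted to 1 μM in 10 mM phosphate, pH 7.4. Functionalized peptide (final 3 μM) or methylene blue (final 1 μM) added. Irradiated 30 min with 730 nm LED (14 mW) at room temperature. Then 50 mM DTT reduction (37 °C, 0.5 h), Lys-C digestion (1/20 w/w, 37 °C, 2.5 h), ZipTip desalting, MALDI-TOF MS of fragments.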

HEK293 = test: Phototoxicity against human HEK293 cells assessed as reduction in cell viability at 3 uM photoirradiated for 30 mins using LED followed by incubation with compound for 24 hrs by WST-1 assay; type: toxicity, cell-based; settings: hek293, 24.5 h, time 1470 min
Summary of the method: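 HEK293 cells grown in DMEM with 10% FBS and non-essential amino acids at 37 °C, 5% CO2, seeded 2.0×10^4 cells/well. After 48 h, medium switched to serum- and phenol red-free DMEM containing 3 μM peptide or methylene blue. Cells irradiated with LED (λmax 730 nm, 30 min), then incubated 24 h. Viability read by WST-1; Student's t-test.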

[2] = molecular target: Growth/differentiation factor 8 (Homo sapiens) (UniProt O14793); test: Inactivation of human recombinant Myostatin expressed in Escherichia coli cells at 3 nM incubated with luciferase reporter transfected HEK293 cells for 4 hrs by luciferase reporter gene assay
[3] = molecular target: Growth/differentiation factor 8 (Homo sapiens) (UniProt O14793); test: Photo-oxygenation of human recombinant Myostatin expressed in Escherichia coli cells assessed as oxygen adduct formation in myostatin peak fragment 55-78 at 3 uM measured after photoirradiation for 30 mins using LED by MALDI-TOF-MS analysis; summary of the method: as §1
[4] = molecular target: Amyloid-beta precursor protein (Homo sapiens) (UniProt P05067); test: Photo-oxygenation of human Amyloid beta (1 to 42) assessed as oxygen adduct formation at 3 uM measured after photoirradiation for 30 mins using LED by MALDI-TOF-MS analysis
Summary of the method: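 Aβ1-42 formed in situ from isopeptide stock (250 μM in 0.1% TFA, ultracentrifuged), diluted to 20 μM in 10 mM phosphate, pH 7.4. Functionalized peptide (final 3 μM) or methylene blue (final 1 μM) added. Irradiated with 730 nm LED (14 mW, 3–5 cm) at room temperature. Reduced with 50 mM DTT (37 °C, 0.5 h), Lys-C digested (1/20 w/w, 37 °C, 2.5 h), desalted, analysed by MALDI-TOF MS.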

[5] = system: chymotrypsin (Bos taurus); test: Stability of the compound assessed as chymotrypsin (bovine pancreas)-mediated drug degradation at 100 uM measured after 3 hrs by MALDI-TOF-MS analysis
[6] = molecular target: Growth/differentiation factor 8 (Homo sapiens) (UniProt O14793); test: Photo-oxygenation of human recombinant Myostatin expressed in Escherichia coli cells assessed as oxygen adduct formation in myostatin peak fragment 40-54 at 3 uM measured after photoirradiation for 30 mins using LED by MALDI-TOF-MS analysis; summary of the method: as §1
trypsin (Sus scrofa) = test: Stability of the compound assessed as trypsin (porcine pancreas)-mediated drug degradation at 100 uM measured after 3 hrs by MALDI-TOF-MS analysis
[7] = molecular target: Growth/differentiation factor 8 (Homo sapiens) (UniProt O14793); test: Photo-oxygenation mediated inactivation of human recombinant Myostatin expressed in Escherichia coli cells assessed as residual activity at 3 nM photoirradiated for 30 mins using LED followed by incubation with luciferase reporter transfected HEK293 cells for 4 hrs by luciferase reporter gene assay; settings: time 4.5 hrs
Summary of the method: (§2)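 Myostatin (1 μM in 10 mM phosphate, pH 7.4, with or without peptide) diluted in serum-free DMEM to 0.6 nM, irradiated at 730 nm for 30 min, then added to HEK293 cells. Cells were transfected 24 h with SBE-luc2P reporter plus TK-Renilla control, then held 8 h in serum/phenol red-free DMEM. Exposure 4 h, PBS wash, dual-luciferase read-out. Triplicate, mean ± s.d. (n = 3), Tukey's test.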

[8] = molecular target: T1, Growth/differentiation factor 8 (Homo sapiens, UniProt O14793); test: Photo-oxygenation mediated inactivation of human recombinant Myostatin expressed in Escherichia coli cells photoirradiated for 30 mins using LED followed by incubation with luciferase reporter transfected HEK293 cells for 4 hrs by luciferase reporter gene assay; summary of the method: as §2
T1 sequence (O14793 whole entry): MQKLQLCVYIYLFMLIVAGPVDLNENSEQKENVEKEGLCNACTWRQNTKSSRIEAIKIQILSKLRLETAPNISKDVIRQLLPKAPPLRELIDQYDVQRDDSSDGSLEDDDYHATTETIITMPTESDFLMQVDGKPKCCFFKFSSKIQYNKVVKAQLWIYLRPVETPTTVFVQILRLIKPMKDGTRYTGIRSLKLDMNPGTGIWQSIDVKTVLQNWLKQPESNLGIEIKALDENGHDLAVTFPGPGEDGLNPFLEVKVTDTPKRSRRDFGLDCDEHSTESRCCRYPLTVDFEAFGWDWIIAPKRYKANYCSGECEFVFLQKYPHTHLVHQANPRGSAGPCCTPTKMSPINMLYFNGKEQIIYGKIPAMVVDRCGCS

Chain of Amyloid-beta precursor protein (Homo sapiens) (P05067 whole entry): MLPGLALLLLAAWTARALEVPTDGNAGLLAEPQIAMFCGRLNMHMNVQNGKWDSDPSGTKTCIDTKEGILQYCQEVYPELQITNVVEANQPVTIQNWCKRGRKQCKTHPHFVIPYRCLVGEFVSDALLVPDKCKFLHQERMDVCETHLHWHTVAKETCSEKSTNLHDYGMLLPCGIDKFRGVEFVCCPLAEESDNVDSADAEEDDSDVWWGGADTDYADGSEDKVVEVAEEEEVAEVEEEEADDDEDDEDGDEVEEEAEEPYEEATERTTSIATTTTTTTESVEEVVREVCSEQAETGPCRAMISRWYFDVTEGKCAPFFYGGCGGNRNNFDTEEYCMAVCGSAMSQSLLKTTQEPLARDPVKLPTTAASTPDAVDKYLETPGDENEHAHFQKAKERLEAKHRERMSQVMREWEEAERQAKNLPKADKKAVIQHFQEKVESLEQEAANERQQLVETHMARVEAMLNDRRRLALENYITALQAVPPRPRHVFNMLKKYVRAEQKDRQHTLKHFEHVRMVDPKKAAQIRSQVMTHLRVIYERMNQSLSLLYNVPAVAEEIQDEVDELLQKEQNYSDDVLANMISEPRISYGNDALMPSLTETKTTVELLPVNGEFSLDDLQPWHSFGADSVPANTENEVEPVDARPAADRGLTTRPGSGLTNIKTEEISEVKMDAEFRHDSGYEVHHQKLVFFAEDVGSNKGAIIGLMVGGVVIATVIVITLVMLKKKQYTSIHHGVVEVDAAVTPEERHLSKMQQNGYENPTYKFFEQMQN

Activity [1]: Active
inhibition [2]: inactive
Activity [3]: Active
Activity [4]: inactive
Stability [5]: Stable
Activity [6]: inactive
Stability (trypsin (Sus scrofa)): Stable
Activity [7]: 41%
IC50 [8]: 890 pM
SMILES: CC[C@@H](C)[C@@H](NC(=O)[C@@H](CCCNC(=N)N)NC(=O)[C@@H](CCc1ccccc1)NC(=O)[C@H](NC(=O)[C@@H](CCCCN)NC(=O)[C@H](NC(=O)[C@@H](CCCNC(=N)N)NC(=O)[C@H](NC(=O)[C@@H](Cc1ccc2ccccc2c1)NC(=O)[C@@H](CCCNC(=N)N)NC(=O)[C@@H](CCCCN)NC(=O)[C@H](NC(=O)[C@@H](CCCNC(=N)N)NC(=O)[C@@H](CC(C)C)NC(=O)CCc1cn(CCN2CCCc3cc(/C=C/C4=C(Br)C(/C=C/c5cc6c7c(c5)CCCN7CCC6)=[O+][B-](F)(C(F)(F)F)O4)ccc32)nn1)C1CCCCC1)[C@H](C)CC)C1CCCCC1)[C@H](C)CC)C(=O)N[C@H](Cc1ccc(O)cc1)C(=O)N[C@H](CCc1ccccc1)C(N)=O (stereo not given in full)
Activity (HEK293): Non-Toxic
